Reference: ChEMBL document CHEMBL1938282 (J Med Chem, 2011)

Assays:
Bos taurus = organism: Bos taurus; assay: Selectivity index, ratio of Ki for bovine MAOB to Ki for bovine MAOA
Outline: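 Selectivity was calculated as Ki(MAO-B)/Ki(MAO-A). Each Ki came from a Dixon plot of kynuramine deamination by beef brain mitochondria, with 1 μM clorgyline present for MAO-B or 1 μM L-deprenyl for MAO-A, read fluorimetrically.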

[1] = biological target: T1, Amine oxidase [flavin-containing] A (Bos taurus, UniProt P21398); assay: Inhibition of bovine brain MAOA using kynuramine as a substrate after 30 mins by spectrofluorometric method
T1 sequence (P21398 whole entry): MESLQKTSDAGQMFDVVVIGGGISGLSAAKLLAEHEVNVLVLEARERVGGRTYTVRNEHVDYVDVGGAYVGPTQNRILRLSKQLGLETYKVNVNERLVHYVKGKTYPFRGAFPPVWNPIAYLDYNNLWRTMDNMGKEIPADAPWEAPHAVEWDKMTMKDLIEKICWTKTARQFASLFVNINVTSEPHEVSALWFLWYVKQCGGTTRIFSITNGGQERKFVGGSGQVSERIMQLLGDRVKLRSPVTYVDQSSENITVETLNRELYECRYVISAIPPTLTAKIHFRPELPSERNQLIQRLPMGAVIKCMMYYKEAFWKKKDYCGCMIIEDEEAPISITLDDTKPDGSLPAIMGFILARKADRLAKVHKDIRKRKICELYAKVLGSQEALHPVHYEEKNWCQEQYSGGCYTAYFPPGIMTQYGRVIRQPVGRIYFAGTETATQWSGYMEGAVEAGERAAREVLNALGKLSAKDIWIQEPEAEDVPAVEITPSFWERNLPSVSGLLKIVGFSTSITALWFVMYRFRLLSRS
Outline: (§1)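 Mitochondria isolated from beef brain were pretreated for 30 min at 38 °C with 1 μM L-deprenyl to isolate MAO-A, or with 1 μM clorgyline to isolate MAO-B. Compounds in DMSO were preincubated for 30 min at 38 °C in potassium phosphate buffer at pH 7.4. Kynuramine was then added at four concentrations (5 μM–0.1 mM final) for 30 min.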

[2] = biological target: T2, Amine oxidase [flavin-containing] B (Bos taurus, UniProt P56560); assay: Inhibition of bovine brain MAOB using kynuramine as a substrate after 30 mins by spectrofluorometric method; outline: as §1
T2 sequence (P56560 whole entry): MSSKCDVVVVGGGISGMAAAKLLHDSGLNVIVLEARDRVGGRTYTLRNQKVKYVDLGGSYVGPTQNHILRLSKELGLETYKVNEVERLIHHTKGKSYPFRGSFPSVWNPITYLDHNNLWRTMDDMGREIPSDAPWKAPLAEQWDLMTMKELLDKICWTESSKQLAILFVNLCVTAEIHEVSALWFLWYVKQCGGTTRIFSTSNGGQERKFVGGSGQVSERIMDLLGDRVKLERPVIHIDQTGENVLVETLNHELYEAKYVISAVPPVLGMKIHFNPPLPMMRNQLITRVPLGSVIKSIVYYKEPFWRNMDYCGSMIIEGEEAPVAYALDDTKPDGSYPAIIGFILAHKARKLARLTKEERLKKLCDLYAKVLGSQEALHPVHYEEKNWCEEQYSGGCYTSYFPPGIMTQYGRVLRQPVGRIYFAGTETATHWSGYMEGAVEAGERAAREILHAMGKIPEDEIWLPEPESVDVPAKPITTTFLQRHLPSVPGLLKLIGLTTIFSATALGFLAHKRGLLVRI

C=CCn1ccc(N2C[C@H](CN)OC2=O)c1
Ratio Ki (Bos taurus): 11 | Ki [1]: 0.7 µM | Ki [2]: 8 µM

Cn1ccc(N2C[C@H](CN=[N+]=[N-])OC2=O)c1
Ratio Ki (Bos taurus): 1800 | Ki [1]: 0.2 µM | Ki [2]: 360 µM

COC[C@H]1CN(c2ccn(C)c2)C(=O)O1
Ratio Ki (Bos taurus): 567 | Ki [1]: 0.3 µM | Ki [2]: 170 µM

Cn1ccc(N2C[C@H](CN)OC2=O)c1
Ratio Ki (Bos taurus): 18000 | Ki [1]: 0.01 µM | Ki [2]: 180 µM

C=CCn1ccc(N2C[C@H](CNC)OC2=O)c1
Ratio Ki (Bos taurus): 20 | Ki [1]: 0.1 µM | Ki [2]: 2 µM

C=CCn1ccc(N2C[C@H](COC)OC2=O)c1
Ratio Ki (Bos taurus): 200000 | Ki [1]: 0.001 µM | Ki [2]: 200 µM

CCn1ccc(N2C[C@H](CN)OC2=O)c1
Ratio Ki (Bos taurus): 192 | Ki [1]: 0.13 µM | Ki [2]: 25 µM

C=CCn1ccc(N2C[C@H](CN=[N+]=[N-])OC2=O)c1
Ratio Ki (Bos taurus): 25000 | Ki [1]: 0.004 µM | Ki [2]: 100 µM

Cn1ccc(N2C[C@H](CO)OC2=O)c1
Ratio Ki (Bos taurus): > 10 | Ki [1]: 1 µM | Ki [2]: > 10 µM

C=CCn1ccc(N2C[C@H](CO)OC2=O)c1
Ratio Ki (Bos taurus): 1790 | Ki [1]: 0.35 µM | Ki [2]: 625 µM

CCn1ccc(N2C[C@H](CNC)OC2=O)c1
Ratio Ki (Bos taurus): 225 | Ki [1]: 0.08 µM | Ki [2]: 18 µM

CNC[C@H]1CN(c2ccn(C)c2)C(=O)O1
Ratio Ki (Bos taurus): > 14300 | Ki [1]: 0.007 µM | Ki [2]: > 100 µM

CCn1ccc(N2C[C@H](CN=[N+]=[N-])OC2=O)c1
Ratio Ki (Bos taurus): 25000 | Ki [1]: 0.0008 µM | Ki [2]: 20 µM

CCn1ccc(N2C[C@H](COC)OC2=O)c1
Ratio Ki (Bos taurus): 2170 | Ki [1]: 0.0006 µM | Ki [2]: 1.3 µM

COC[C@H]1CN(c2ccc(OCC[C@@H](O)C(F)(F)F)cc2)C(=O)O1 [BEFLOXATONE]
Ratio Ki (Bos taurus): 88 | Ki [1]: 0.0025 µM | Ki [2]: 0.22 µM

CCn1ccc(N2C[C@H](CO)OC2=O)c1
Ratio Ki (Bos taurus): 100 | Ki [1]: 0.003 µM | Ki [2]: 0.3 µM
